Screening data from PubChem.
In the library only some 3% were active in any assay of this set; here they are far more common.
UCH37 inh = human UCH37 deubiquitinating enzyme inhibition; inhibition, % (test concentration not listed); 330,000 compounds, 0.33% hits; Q9Y5K5; purified proteasome/UCH37, Ub-AMC cleavage fluorescence; AID 588478;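 active = mean inhibition over replicate wells above about 20%, limit read from the data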
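Assay system: Proteasome-bound UCH37. Buffer or medium: pH 7.4 Tris-HCl (50 mM) with ovalbumin, ATP-MgCl2, DTT. Incubation: 30 min preincubation with enzyme, 25 min cleavage at room temperature. Measured by: fluorescence, ex 355 nm, em 460 nm. Read-out basis: percent inhibition. Control set: wells without proteasome as full block, compound-free enzyme plus substrate as uninhibited.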
MEKK2 WT-MEK5 = raises or lowers MEK5 binding to wildtype human MEKK2 PB1 domain. Q9Y2U5. bead flow cytometry, Alexa488-MEK5 binding to MEKK2 WT; actives lie on both sides. binding response (% of control), % at 10 µM. 290,000 compounds, 1.1% hits; in the data active = binding response below about 67% or above about 130%
UBC13 inh = inhibitors of human UBC13 polyubiquitin chain formation. inhibition, % at 20 µM. 330,000 compounds, 0.47% hits. P61088. TR-FRET. AID 485273; in the data active = inhibition above about 45%, passing the limit was not always enough
MEKK2 mut-MEK5 = signal of MEK5 binding to mutant human MEKK2 PB1 domain | bead flow cytometry, Alexa488-MEK5 binding to MEKK2 mutant | percent response, % at 10 µM | 290,000 compounds, 0.35% hits; in the data active = percent response above about 24%, passing the limit was not always enough
MEKK3 PB1 HTS = MEKK3-MEK5 PB1 interaction, increase or decrease; bead-based flow cytometry, Alexa488-MEK5 binding to MEKK3; actives lie on both sides; 0 = blocked by unlabeled MEK5, 100 = vehicle; binding response (% of control), % at 10 µM; 290,000 compounds, 1.4% hits;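 active = binding response more than 3 SD above or below the average of its plate-row segment, actives on both sides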;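 note: Alexa488 bead fluorescence after subtracting the streptavidin-only scavenger bead signal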
Apaf1 inhib = human Apaf-1 inhibition; O14727; reconstituted apoptosome caspase-3 activity, DEVD-Rh110 fluorescence; inhibition, % at 20 µM; 330,000 compounds, 0.71% hits; AID 489030; active = inhibition of at least 40% at 20 µM
Target sequence (O14727 whole entry, looked up): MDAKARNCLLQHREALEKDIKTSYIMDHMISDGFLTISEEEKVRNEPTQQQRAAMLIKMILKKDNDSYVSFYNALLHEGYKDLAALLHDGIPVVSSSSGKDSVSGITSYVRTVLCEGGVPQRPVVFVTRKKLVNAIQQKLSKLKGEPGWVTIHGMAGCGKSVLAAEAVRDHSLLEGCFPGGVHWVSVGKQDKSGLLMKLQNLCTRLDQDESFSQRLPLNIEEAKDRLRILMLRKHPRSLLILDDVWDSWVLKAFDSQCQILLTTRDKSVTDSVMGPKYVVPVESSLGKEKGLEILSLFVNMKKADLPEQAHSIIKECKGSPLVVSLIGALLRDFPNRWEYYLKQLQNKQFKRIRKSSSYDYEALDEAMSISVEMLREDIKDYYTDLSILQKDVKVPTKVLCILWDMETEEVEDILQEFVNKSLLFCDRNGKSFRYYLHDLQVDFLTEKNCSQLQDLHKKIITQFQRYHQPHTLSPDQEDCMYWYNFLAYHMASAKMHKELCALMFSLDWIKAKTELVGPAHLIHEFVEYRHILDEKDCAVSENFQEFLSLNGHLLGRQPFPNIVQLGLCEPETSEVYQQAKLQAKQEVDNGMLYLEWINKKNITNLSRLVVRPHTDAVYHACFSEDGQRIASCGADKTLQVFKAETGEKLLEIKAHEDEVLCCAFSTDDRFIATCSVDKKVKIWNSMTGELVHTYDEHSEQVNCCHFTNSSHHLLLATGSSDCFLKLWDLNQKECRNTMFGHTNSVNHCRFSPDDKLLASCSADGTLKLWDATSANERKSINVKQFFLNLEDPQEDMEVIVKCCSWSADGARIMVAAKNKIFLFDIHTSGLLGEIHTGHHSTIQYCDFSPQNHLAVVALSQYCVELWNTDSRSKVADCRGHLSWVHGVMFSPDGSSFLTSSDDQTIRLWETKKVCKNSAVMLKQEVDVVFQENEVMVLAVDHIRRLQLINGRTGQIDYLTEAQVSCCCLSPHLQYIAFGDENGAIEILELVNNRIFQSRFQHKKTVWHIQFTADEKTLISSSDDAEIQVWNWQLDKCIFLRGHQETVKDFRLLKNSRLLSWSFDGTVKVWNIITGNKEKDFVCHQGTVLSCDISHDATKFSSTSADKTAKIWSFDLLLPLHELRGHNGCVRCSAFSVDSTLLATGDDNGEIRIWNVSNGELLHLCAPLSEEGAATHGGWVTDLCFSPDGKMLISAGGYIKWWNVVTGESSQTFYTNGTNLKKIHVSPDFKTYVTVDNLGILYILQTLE
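System – cell-free apoptosome with Apaf-1, procaspase-3 and caspase-9 · Buffer or medium – pH 7.5 Hepes buffer with CHAPS, BSA, DTT · Also added – cytochrome c with DEVD-Rh110 · Times – 30 min compound preincubation, 50 min activation, room temperature · Technique – Rh110 fluorescence intensity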
MEKK2wt confirm = raises or lowers MEK5 binding to wildtype human MEKK2, retest; AID 1892; binding response (% of control), % at 10 µM; shares compounds with MEKK3 PB1 HTS; bead flow cytometry, Alexa488-MEK5 binding to MEKK2 WT; actives lie on both sides; 5,900 compounds, 2.4% hits; in the data active = binding response below about 16% or above about 210%; inactive = in between
MEKK2mut-MEK5 = signal of MEK5 binding to mutant human MEKK2, retest. 5,900 compounds, 2% hits. percent response, % at 10 µM. bead flow cytometry, Alexa488-MEK5 binding to MEKK2 mutant. AID 1893. shares compounds with MEKK3 PB1 HTS; in the data active = percent response mostly above about 71%, no sharp cut-off; inactive = mostly below about 38%;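 note: higher means compound restores mutant binding toward wildtype level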
MEKK3-MEK5 inh = confirmation of inhibitors of MEK5 binding to human MEKK3 | shares compounds with MEKK3 PB1 HTS | bead flow cytometry, Alexa488-MEK5 binding to MEKK3; active compounds read low | binding response (% of control), % at 10 µM | 5,900 compounds, 1.8% hits | AID 1894;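 active = binding response below 72% of control, or above a set upper limit, though filed actives all read lower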;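 note: lower values mean stronger disruption of MEK5 binding to MEKK3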
Casp3 counter = inhibits human caspase-3 in UBC13 counter-screen; 1,400 compounds, 4% hits; inhibition, % at 20 µM; Recombinant caspase-3, Caspase-Glo 3/7 luminescence, 60 min; shares compounds with UBC13 inh;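 active = mean inhibition across replicates above about 26%, limit read from the data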
UBC13 confirm = confirmation of human UBC13 polyubiquitin inhibitors. shares compounds with UBC13 inh. UBC13 polyubiquitination, TR-FRET, biochemical. inhibition, % at 10 µM. 1,400 compounds, 68% hits; in the data active = inhibition above about 45%
Numbers stand for hits; – = inactive; · = no result given; [ ] = another dose, or the depositor's remark.

SMILES	UCH37 inh	MEKK2 WT-MEK5	UBC13 inh	MEKK2 mut-MEK5	MEKK3 PB1 HTS	Apaf1 inhib	MEKK2wt confirm	MEKK2mut-MEK5	MEKK3-MEK5 inh	Casp3 counter	UBC13 confirm
CSc1ccc(-c2cc(=O)c3ccccc3o2)cc1	–	–	–	–	–	–	·	·	·	·	·
O=[N+]([O-])c1ccc(Sc2ccccc2Cl)nc1	–	–	–	–	–	–	·	·	·	·	·
CC(C)(C)c1cc(NCCCn2ccnc2)n2ncc(-c3ccccc3)c2n1	–	145.0	60.7	–	–	–	–	–	–	–	55.2
CCOc1ccc(C(=O)OCc2nnc(-c3cccs3)o2)cc1OC	–	–	–	–	–	–	·	·	·	·	·
Cc1cc(C)cc(NC(=O)CSc2nnc(CNC(=O)c3ccco3)n2C)c1	–	·	–	·	·	–	·	·	·	·	·
CCN(CC)CCOC(=O)c1cccc(OC)c1	–	–	–	–	–	–	·	·	·	·	·
O=C1NC(c2ccccc2)=C(c2nc3ccccc3s2)C(c2ccc(O)cc2)N1 (stereo not given)	–	–	–	–	–	–	·	·	·	·	·
CC12CCC(C(=O)N/N=C/c3ccc(O)cc3)(OC1=O)C2(C)C (stereo not given)	·	–	–	–	–	–	·	·	·	·	·
Cc1ccc2c(c1)c1c(n2CC(O)CNC2CCCCC2)CCCC1 (stereo not given)	–	154.0	60.6	–	–	–	–	–	–	–	–
COc1c(C=O)cc2c3c1CCCN3CCC2	–	–	–	–	–	–	·	·	·	·	·
COc1ccc2nc(C)cc(N/N=C/c3cccc(OC)c3O)c2c1	·	260.0	58.4	72.0	–	–	236.0	79.0	–	–	110.9
O=C1CCC(=O)N1CCC(c1ccc(F)cc1)c1ccco1 (stereo not given)	–	–	–	–	–	–	·	·	·	·	·
CC(=O)Nc1ccc(NC(=O)c2c(C)nc3ccccn23)cc1	–	–	–	–	–	–	·	·	·	·	·
CCN(CCCNC(=O)c1cc2c(-c3cccc(OC)c3)nn(C)c2s1)Cc1ccccc1	–	149.0	49.1	31.0	–	–	–	–	–	–	46.6
CCc1ccc(NC(=O)C2CCCN(S(=O)(=O)c3cccnc3)C2)cc1 (stereo not given)	–	–	–	–	–	–	·	·	·	·	·
COc1ccc(C[C@H]2CN3C(=NC[C@H]3Cc3ccccc3)N2CCNC(=O)CCC2CCCCC2)cc1	–	164.0	66.4	–	–	–	–	–	–	–	62.3
CCN(CC)CCOC(=O)c1ccc(N/C=C(/C#N)c2nc(-c3ccc(OC)cc3)cs2)cc1	–	–	96.4	–	22.0[inhibitor]	–	212.0	–	–	–	129.6
CCS(=O)(=O)N1CCN(S(=O)(=O)c2ccc3ccccc3c2)CC1	–	–	–	–	–	–	·	·	·	·	·
CC1CC(C)CN(C(=O)CCCNC(=O)c2ccc(Cl)cc2)C1 (stereo not given)	–	–	–	–	–	–	·	·	·	·	·
O=C(C[n+]1ccccc1)N/N=C/c1ccccc1[N+](=O)[O-]	·	–	–	–	–	–	·	·	·	·	·
COc1ccc(C(=O)C2CCCN(C(=O)c3ccc(F)cc3)C2)cc1OC (stereo not given)	–	–	–	–	–	–	·	·	·	·	·
